Assay [1] deals with Thymocyte. Description: Cytotoxicity against rat thymocytes assessed as cell survival after 24 hrs by trypan blue exclusion assay. It counts as cell-based. The essentials: (§1)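 Cells exposed 24 h to increasing concentrations (DMSO vehicle, 0.1% of medium; controls got DMSO) at 37 °C, 5% CO2. Viability by trypan blue exclusion, triplicate samples, at least 10 fields counted each; survival as % of viable cells vs control. IC50 read from dose–response curve as concentration giving 50% survival.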

Assay [2] can be described thus: Cytotoxicity against human C-28/I2 cells assessed as cell survival after 24 hrs by trypan blue exclusion assay. It counts as cell-based. Particulars: C28/I2, 24 h. The procedure, abridged: as §1
Assay [3] deals with HeLa. Briefly: Cytotoxicity against human HeLa cells assessed as cell survival after 24 hrs by trypan blue exclusion assay. The assay is classed as functional, cell-based. The essentials:
as §1

In assay [4] the test system is HeLa. Briefly: Induction of autophagy in human HeLa cells assessed as conversion of LC3-1 protein to LC3-2 protein at 8 mM after 24 hrs by Western blot analysis. It counts as functional, cell-based. The procedure, abridged:
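HeLa incubated 24 h with DENSPM (25 µM) or spermidine (8 mM); LC3-I/LC3-II processing by Western blot of 50 µg protein with monoclonal anti-LC3 antibody.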
For orientation: Immunoblotting shows a protein as a band on a membrane.

For assay [5], the system named is HeLa. Briefly: Induction of autophagy in human HeLa cells assessed as acidic vesicles accumulation at 20 uM after 3 hrs by acridine orange staining-based immunofluorescence microscopic analysis. The assay is classed as functional, cell-based. The procedure, abridged: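 HeLa incubated 3 h with 20 µM compound; acidic vesicle accumulation scored after acridine orange staining. Triplicate means ± S.E.M.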

Calls of active or inactive are those of the source. No cut-off for these calls is given here. Some results are limits rather than exact numbers.

This note sets out measurements from ChEMBL document CHEMBL2424600, “Synthetic polyamines activating autophagy: effects on cancer cell death” (Eur J Med Chem, 2013).

What is called IC50 is the concentration that gives 50% inhibition. Take `COc1ccccc1CNCCCCCCNCCCCCCCCNCCCCCCNCc1ccccc1OC` [METHOCTRAMINE]: the IC50 in assay [1], in assay [2] and in assay [3] was more than 100 µM in each case.
In the case of `NCCCCNCCCN`, the result in assay [4] was Active.
Consider `COc1ccccc1CNCCCCCCNCCCCCCCCCCCCNCCCCCCNCc1ccccc1OC`, for which the result in assay [5] was Active. Also, the IC50 in assay [1] is more than 100 µM; in assay [2] it was 77 µM; in assay [3], 21 µM.
